Test results taken from ChEMBL document CHEMBL1124369, “Pyrido[3,4-e]-1,2,4-triazines and related heterocycles as potential antifungal agents” (1989).
In brackets after ≈: the same amount, converted by molar mass.

Legend:
Mucor fragilis = assay: Antifungal activity against Mucor fragilis; assay type: functional
Summary of the method: (§1)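 Agar dilution MIC. Twofold serial drug dilutions in yeast nitrogen base medium with 1% dextrose, 0.15% asparagine and 1.5% agar. Agar surfaces inoculated using a Steers multiple inocula replicator, then incubated at 35 °C for 24-48 h. MIC was recorded as the lowest concentration inhibiting visible growth. Amphotericin B, miconazole and nystatin served as controls.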

Candida albicans [1] = assay: Antifungal activity against Candida albicans; assay type: functional; summary of the method: as §1
Candida tropicalis [2] = assay: Antifungal activity against Candida tropicalis; Range is 8-16; assay type: functional; summary of the method: as §1
Candida parapsilosis = assay: Antifungal activity against Candida parapsilosis; assay type: functional; details: Lodderomyces parapsilosis; summary of the method: as §1
Trichophyton rubrum [3] = assay: Antifungal activity against Trichophyton rubrum; Range is 2-4; assay type: functional; summary of the method: as §1
Kluyveromyces marxianus [4] = assay: Antifungal activity against Candida pseudotropicalis; Range is 8-16; assay type: functional; summary of the method: as §1
Trichophyton benhamiae [5] = assay: Antifungal activity against Trichophyton mentagrophytes; assay type: functional, trychophyton mentagrophytes; summary of the method: as §1
Aspergillus niger [6] = assay: Antifungal activity against Aspergillus niger; Range is 16-32; assay type: functional; summary of the method: as §1
Candida albicans [7] = assay: Antifungal activity against Candida stellatoidea; assay type: functional; summary of the method: as §1
Diutina rugosa = assay: Antifungal activity against Candida rugosa; assay type: functional; summary of the method: as §1
Aspergillus niger [8] = assay: Antifungal activity against Aspergillus niger; assay type: functional; summary of the method: as §1
Candida tropicalis [9] = assay: Antifungal activity against Candida tropicalis; assay type: functional; summary of the method: as §1
Kluyveromyces marxianus [10] = assay: Antifungal activity against Candida pseudotropicalis; assay type: functional; summary of the method: as §1
Aspergillus niger [11] = assay: Antifungal activity against Aspergillus niger; Range is 32-64; assay type: functional; summary of the method: as §1
Trichophyton rubrum [12] = assay: Antifungal activity against Trichophyton rubrum; assay type: functional; summary of the method: as §1
Candida albicans [13] = assay: Antifungal activity against Candida albicans; Range is 64-128; assay type: functional; summary of the method: as §1
Trichophyton rubrum [14] = assay: Antifungal activity against Trichophyton rubrum; Range is 8-32; assay type: functional
Trichophyton rubrum [15] = assay: Antifungal activity against Trichophyton rubrum; Range is 4-8; assay type: functional; summary of the method: as §1
Candida albicans [16] = assay: Antifungal activity against Candida albicans; Range is 8-16; assay type: functional; summary of the method: as §1
Aspergillus niger [17] = assay: Antifungal activity against Aspergillus niger; Range is 64-128; assay type: functional; summary of the method: as §1
Trichophyton benhamiae [18] = assay: Antifungal activity against Trichophyton mentagrophytes; Range is 64-128; assay type: functional, trychophyton mentagrophytes; summary of the method: as §1
Trichophyton rubrum [19] = assay: Antifungal activity against Trichophyton rubrum; Range is 32-64; assay type: functional; summary of the method: as §1
Trichophyton benhamiae [20] = assay: Antifungal activity against Trichophyton mentagrophytes; Range is 32-64; assay type: functional, trychophyton mentagrophytes; summary of the method: as §1
Trichophyton benhamiae [21] = assay: Antifungal activity against Trichophyton mentagrophytes; Range is 4-8; assay type: functional, trychophyton mentagrophytes; summary of the method: as §1
Trichophyton rubrum [22] = assay: Antifungal activity against Trichophyton rubrum; Range is 64-128; assay type: functional
Candida albicans [23] = assay: Antifungal activity against Candida albicans; Range is 32-64; assay type: functional; summary of the method: as §1
Candida tropicalis [24] = assay: Antifungal activity against Candida tropicalis; Range is 32-64; assay type: functional; summary of the method: as §1
Trichophyton rubrum [25] = assay: Antifungal activity against Trichophyton rubrum; Range is 1-2; assay type: functional; summary of the method: as §1

Compound | MIC (Mucor fragilis) [µg/mL] | MIC (Candida albicans [1]) [µg/mL] | MIC (Candida parapsilosis) [µg/mL] | MIC (Trichophyton benhamiae [5]) [µg/mL] | MIC (Candida albicans [7]) [µg/mL] | MIC (Diutina rugosa) [µg/mL] | MIC (Aspergillus niger [8]) [µg/mL] | MIC (Candida tropicalis [9]) [µg/mL] | MIC (Kluyveromyces marxianus [10]) [µg/mL] | also measured
c1ccc(-c2nnc3ccncc3n2)cc1 | > 128 | 16 (≈ 76.8 µM) | 16 (≈ 76.8 µM) | 8 (≈ 38.4 µM) | 16 (≈ 76.8 µM) | 32 (≈ 154 µM) |  |  |  | MIC (Candida tropicalis [2]): 8 µg/mL (≈ 38.4 µM); MIC (Trichophyton rubrum [3]): 2 µg/mL (≈ 9.61 µM); MIC (Kluyveromyces marxianus [4]): 8 µg/mL (≈ 38.4 µM); MIC (Aspergillus niger [6]): 16 µg/mL (≈ 76.8 µM)
c1ccc2nc(-c3nnc4ccncc4n3)cnc2c1 | 32 (≈ 123 µM) | 8 (≈ 30.7 µM) |  |  | 32 (≈ 123 µM) | 32 (≈ 123 µM) | 32 (≈ 123 µM) | 8 (≈ 30.7 µM) | 8 (≈ 30.7 µM) | 
c1cnc(-c2nnc3ccncc3n2)cn1 | 64 (≈ 304 µM) | 64 (≈ 304 µM) |  |  | 64 (≈ 304 µM) | 64 (≈ 304 µM) |  | 64 (≈ 304 µM) | 32 (≈ 152 µM) | MIC (Aspergillus niger [11]): 32 µg/mL (≈ 152 µM)
c1cc2nnc(C3CC3)nc2cn1 | 16 (≈ 92.9 µM) | 16 (≈ 92.9 µM) |  |  | 64 (≈ 372 µM) | 64 (≈ 372 µM) | 32 (≈ 186 µM) | 32 (≈ 186 µM) | 16 (≈ 92.9 µM) | 
CC1(C)N=Nc2ccncc2N1 |  | 128 (≈ 789 µM) | 128 (≈ 789 µM) | 128 (≈ 789 µM) |  |  | 128 (≈ 789 µM) | 128 (≈ 789 µM) | 128 (≈ 789 µM) | MIC (Trichophyton rubrum [12]): 128 µg/mL (≈ 789 µM)
FC(F)(F)c1ccc(-c2nnc3ccncc3n2)cc1 | > 128 |  | 128 (≈ 463 µM) | 64 (≈ 232 µM) | > 128 | > 128 | 128 (≈ 463 µM) | 128 (≈ 463 µM) | 128 (≈ 463 µM) | MIC (Candida albicans [13]): 64 µg/mL (≈ 232 µM); MIC (Trichophyton rubrum [14]): 8 µg/mL (≈ 29 µM)
Cc1nnc2ccncc2n1 | 16 (≈ 109 µM) |  | 16 (≈ 109 µM) | 16 (≈ 109 µM) | 32 (≈ 219 µM) | 16 (≈ 109 µM) |  | 8 (≈ 54.7 µM) | 8 (≈ 54.7 µM) | MIC (Trichophyton rubrum [15]): 4 µg/mL (≈ 27.4 µM); MIC (Candida albicans [16]): 8 µg/mL (≈ 54.7 µM); MIC (Aspergillus niger [6]): 16 µg/mL (≈ 109 µM)
CCOc1ccc(-c2nnc3ccncc3n2)cc1 | 128 (≈ 507 µM) | 64 (≈ 254 µM) |  |  | > 128 | > 128 |  | 64 (≈ 254 µM) | 64 (≈ 254 µM) | MIC (Aspergillus niger [17]): 64 µg/mL (≈ 254 µM)
Cc1nc(C)c2nc(-c3ccc(F)cc3)nnc2c1NC(=O)c1ccccc1 |  | 128 (≈ 343 µM) | 128 (≈ 343 µM) |  |  |  | 128 (≈ 343 µM) | 128 (≈ 343 µM) | 128 (≈ 343 µM) | MIC (Trichophyton benhamiae [18]): 64 µg/mL (≈ 171 µM); MIC (Trichophyton rubrum [19]): 32 µg/mL (≈ 85.7 µM)
c1cc2c(cn1)NC1(CCCCC1)N=N2 |  | 128 (≈ 633 µM) | 128 (≈ 633 µM) |  |  |  | 128 (≈ 633 µM) | 128 (≈ 633 µM) | 128 (≈ 633 µM) | MIC (Trichophyton benhamiae [20]): 32 µg/mL (≈ 158 µM); MIC (Trichophyton rubrum [19]): 32 µg/mL (≈ 158 µM)
Fc1ccc(-c2nnc3ccncc3n2)cc1 | 64 (≈ 283 µM) |  | 8 (≈ 35.4 µM) |  | 8 (≈ 35.4 µM) | 8 (≈ 35.4 µM) |  |  | 8 (≈ 35.4 µM) | MIC (Trichophyton benhamiae [21]): 4 µg/mL (≈ 17.7 µM); MIC (Candida tropicalis [2]): 8 µg/mL (≈ 35.4 µM); MIC (Candida albicans [16]): 8 µg/mL (≈ 35.4 µM); MIC (Aspergillus niger [6]): 16 µg/mL (≈ 70.7 µM); MIC (Trichophyton rubrum [12]): 4 µg/mL (≈ 17.7 µM)
c1cc2nnc(C3CCCC3)nc2cn1 | 4 (≈ 20 µM) |  |  |  | 32 (≈ 160 µM) | 16 (≈ 79.9 µM) |  | 64 (≈ 320 µM) | 16 (≈ 79.9 µM) | MIC (Candida albicans [16]): 8 µg/mL (≈ 40 µM); MIC (Aspergillus niger [6]): 16 µg/mL (≈ 79.9 µM)
CC1(C)N=Nc2c(cnc3ccccc23)N1 |  | 128 (≈ 603 µM) | 128 (≈ 603 µM) |  |  |  | 128 (≈ 603 µM) | 128 (≈ 603 µM) | 128 (≈ 603 µM) | MIC (Trichophyton benhamiae [18]): 64 µg/mL (≈ 302 µM); MIC (Trichophyton rubrum [22]): 64 µg/mL (≈ 302 µM)
CCCc1nnc2ccncc2n1 | 64 (≈ 367 µM) |  | 64 (≈ 367 µM) | 32 (≈ 184 µM) | 64 (≈ 367 µM) | 64 (≈ 367 µM) |  |  | 16 (≈ 91.8 µM) | MIC (Aspergillus niger [11]): 32 µg/mL (≈ 184 µM); MIC (Candida albicans [23]): 32 µg/mL (≈ 184 µM); MIC (Candida tropicalis [24]): 32 µg/mL (≈ 184 µM); MIC (Trichophyton rubrum [14]): 8 µg/mL (≈ 45.9 µM)
Cc1nc(C)c2nc(-c3ccncc3)nnc2c1N | 64 (≈ 254 µM) | 128 (≈ 507 µM) |  | 32 (≈ 127 µM) | > 128 | > 128 |  | 128 (≈ 507 µM) | 128 (≈ 507 µM) | MIC (Aspergillus niger [17]): 64 µg/mL (≈ 254 µM); MIC (Trichophyton rubrum [12]): 16 µg/mL (≈ 63.4 µM)
Fc1cccc(-c2nnc3ccncc3n2)c1 | 16 (≈ 70.7 µM) | 16 (≈ 70.7 µM) | 16 (≈ 70.7 µM) | 4 (≈ 17.7 µM) | 32 (≈ 141 µM) | 16 (≈ 70.7 µM) |  |  | 8 (≈ 35.4 µM) | MIC (Candida tropicalis [2]): 8 µg/mL (≈ 35.4 µM); MIC (Trichophyton rubrum [25]): 1 µg/mL (≈ 4.42 µM); MIC (Aspergillus niger [6]): 16 µg/mL (≈ 70.7 µM)
CC1N=Nc2ncccc2N1 (stereo unspecified) |  | 64 (≈ 432 µM) | 64 (≈ 432 µM) |  |  |  |  | 64 (≈ 432 µM) | 64 (≈ 432 µM) | MIC (Aspergillus niger [11]): 32 µg/mL (≈ 216 µM); MIC (Trichophyton benhamiae [20]): 32 µg/mL (≈ 216 µM); MIC (Trichophyton rubrum [14]): 8 µg/mL (≈ 54 µM)
Fc1ccccc1-c1nnc2ccncc2n1 | 64 (≈ 283 µM) | 32 (≈ 141 µM) | 32 (≈ 141 µM) | 8 (≈ 35.4 µM) | 32 (≈ 141 µM) | 16 (≈ 70.7 µM) | 16 (≈ 70.7 µM) | 32 (≈ 141 µM) | 32 (≈ 141 µM) | MIC (Trichophyton rubrum [3]): 2 µg/mL (≈ 8.84 µM)
CC(C)(C)c1ccc(-c2nnc3ccncc3n2)cc1 | 128 (≈ 484 µM) | 128 (≈ 484 µM) |  |  | > 128 | > 128 | 128 (≈ 484 µM) | 128 (≈ 484 µM) | 128 (≈ 484 µM) | 
